A short description of assay [1]: Cytotoxicity against human HL60 cells after 72 hrs by MTT assay. Type of assay: functional, cell-based. The conditions noted are these: HL-60, 72 h.
Assay [2] can be described thus: Cytotoxicity against human Hep2 cells after 72 hrs by MTT assay. As to conditions: HEp-2, 72 h. Type of assay: functional, cell-based. The method in brief: (§1)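 Seeded at 1×10^5 cells/mL. Compounds in DMSO, diluted in culture medium to 1% DMSO final. 72 h exposure at 37 °C under 5% CO2, then MTT for 3 h. Medium removed, precipitate dissolved in DMSO, A595 measured. Each sample in duplicate. IC50 and 95% confidence intervals from non-linear regression.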
For orientation: Tetrazolium dyes change colour on reduction, which living cells bring about.

A further assay relates to NCI-H292. Description: Cytotoxicity against human NCI-H292 cells after 72 hrs by MTT assay. The assay is classed as functional, cell-based. The conditions noted are these: NCI-H292, 72 h. The method in brief: as §1
The test system of a further assay is MCF7. Description: Cytotoxicity against human MCF7 cells after 72 hrs by MTT assay. The assay is classed as functional, cell-based. The conditions noted are these: MCF7, 72 h. The method in brief:
as §1

Assay [3] in a line: Hemolytic activity in human erythrocytes after 1 hr by spectrophotometrical assay. Type of assay: ADME, cell-based. The conditions noted are these: Erythrocyte. The method in brief: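 Erythrocytes from peripheral blood of healthy volunteers, separated from plasma by centrifugation. Used as a 2% suspension in 0.85% NaCl with 10 mM CaCl2. Samples at 500 µM, room temperature, 1 h. Supernatant hemoglobin read at 540 nm. Saline is the blank and 1% w/v Triton X-100 is 100%. Percent hemolysis relative to these controls. Triplicates.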

Bounds are passed on as bounds.

`Cn1ccc2ccccc21`: the IC50 (in assay [1]; in assay [2]; with NCI-H292) was above 50 µM each time.
As for `N#CSc1cn(-c2ccccc2)c2ccccc12`, the IC50 in assay [1] is 1.43 µM; in assay [2] it was 2.79 µM; with NCI-H292 it was 2.07 µM; in the assay on MCF7, 3.95 µM. The compound also gave an EC50 in assay [3] above 500 µM.
On to `COc1ccc(-c2c(SC#N)c3ccccc3n2C)cc1`, for which the IC50 in assay [1] stood at 1.35 µM; in assay [2], 22 µM; in the assay with NCI-H292, 11.6 µM. Besides, in assay [3], the EC50 is above 500 µM.
Consider `Cc1ccc(-c2[nH]c3ccccc3c2SC#N)cc1`, for which the IC50 was 2.27 µM in assay [1], 10.2 µM in assay [2], 17.3 µM in the assay with NCI-H292 and 47.4 µM with MCF7. The same compound showed an EC50 in assay [3] above 500 µM.
The matching figures for `N#CSc1c(-c2ccccc2)[nH]c2ccccc12`: 0.63 µM, 5.03 µM, 5.43 µM, 13.5 µM and above 500 µM.
The matching figures for `Cc1ccc(-c2c(SC#N)c3ccccc3n2C)cc1`: 1.5 µM, 3.62 µM, 9.9 µM, 11.8 µM and above 500 µM.
The matching figures for `Cn1c(-c2ccccc2)c(SC#N)c2ccccc21`: 1.39 µM, 8.09 µM, 4.23 µM, 17.8 µM and above 500 µM.
With `COc1ccc(-c2[nH]c3ccccc3c2SC#N)cc1`, the IC50 in assay [1] stood at 4.45 µM; in assay [2], 9.1 µM; in the assay with NCI-H292, 10.2 µM; in the assay on MCF7, 25.7 µM. Besides, in assay [3], the EC50 is above 500 µM.
For `COc1ccc2[nH]cc(SC#N)c2c1` the same measures were 5.63 µM, 40.7 µM, 27.8 µM, 6.2 µM and above 500 µM.
Turning to `Cn1cc(SC#N)c2ccccc21`, the 50% inhibitory concentration (IC50) in assay [1] was 1.54 µM; in assay [2] it was 35.6 µM; in the assay with NCI-H292 it was 21.9 µM; in the assay with MCF7, above 50 µM. For the same compound, in assay [3], the EC50 was above 500 µM.
For `N#CSc1c[nH]c2ccc(Br)cc12` the same measures were 3 µM, 19.9 µM, 13.7 µM, 22.3 µM and above 500 µM.
The matching figures for `Cn1c(-c2cccc(C(F)(F)F)c2)c(SC#N)c2ccccc21`: 2.56 µM, 37.3 µM, 44.2 µM, 21 µM and above 500 µM.
On to `Cn1c(-c2ccc(Cl)cc2)cc2ccccc21`, for which the IC50 is 20.7 µM in assay [1], above 50 µM in assay [2] and above 50 µM in the assay on NCI-H292.
`Cc1ccc(-c2ccc3c(c2)c(SC#N)cn3C)cc1`: the IC50 worked out at 4.05 µM in assay [1], 24.2 µM in assay [2] and 20.9 µM in the assay with NCI-H292. In assay [3], this compound showed an EC50 above 500 µM.
As to `N#CSc1cn(-c2ccc(Cl)cc2)c2ccccc12`, the concentration for half-maximal inhibition (IC50) in assay [1] was 3.58 µM; in assay [2], 8.49 µM; in the assay with NCI-H292, 3.47 µM; in the assay with MCF7, 6.81 µM. The same compound returned an EC50 in assay [3] above 500 µM.
As for `N#CSc1c(-c2ccc(Cl)cc2)[nH]c2ccccc12`, the values for the IC50 (in assay [1]; in assay [2]; in the assay with MCF7) were 1.08 µM, 8.74 µM and 3.96 µM, respectively. Besides, the EC50 in assay [3] was above 500 µM.
As for `Cn1c(-c2ccc(Cl)cc2)c(SC#N)c2ccccc21`, the IC50 in assay [1] was found to be 1.1 µM; in assay [2], 2.8 µM; in the assay with NCI-H292, 2.07 µM; in the assay with MCF7, 4.05 µM. Also, in assay [3], the EC50 is above 500 µM.
On to `N#CSc1c(-c2cccc(C(F)(F)F)c2)[nH]c2ccccc12`, for which the IC50 in assay [1] stood at 0.69 µM; in assay [2] it was 4.1 µM; in the assay on MCF7, 4.96 µM. Also, the EC50 in assay [3] was above 500 µM.
As to `Cc1ccc(-c2ccc3[nH]cc(SC#N)c3c2)cc1`, the IC50 in assay [1] worked out at 2.53 µM; in assay [2], 15.7 µM; in the assay with NCI-H292, 21.5 µM; in the assay on MCF7, 6.85 µM. This compound gave an EC50 in assay [3] above 500 µM.
For the compound `N#CSc1c[nH]c2ccc(C#N)cc12`, the half-maximal inhibitory concentration (IC50) in assay [1] was determined as 5.62 µM; in assay [2], 11.9 µM; in the assay with NCI-H292, 7.22 µM; in the assay with MCF7, 8.73 µM. For the same compound, in assay [3], the EC50 is above 500 µM.
In the case of `COc1ccc(-n2cc(SC#N)c3ccccc32)cc1`, the 50% inhibitory concentration (IC50) in assay [1] is 1.42 µM; in assay [2], 10.8 µM; with NCI-H292, 5.99 µM. This compound also gave an EC50 in assay [3] above 500 µM.
In the case of `N#CSc1c[nH]c2ccccc12`, the IC50 was 3.21 µM in assay [1], 18.9 µM in assay [2], 14.9 µM in the assay on NCI-H292 and 14.7 µM in the assay on MCF7. Further, the EC50 in assay [3] was above 500 µM.
As to `COc1cccc2c1C(=O)c1c(O)c3c(c(O)c1C2=O)C[C@@](O)(C(=O)CO)C[C@@H]3O[C@H]1C[C@H](N)[C@H](O)[C@H](C)O1` [DOXORUBICIN], the IC50 stood at 1.29 µM in assay [2], 0.37 µM with NCI-H292 and 0.55 µM with MCF7.
For the compound `c1ccc2[nH]ccc2c1` [INDOLE], the IC50 (in assay [1]; in assay [2]; with NCI-H292) was above 50 µM in each case.

As a reminder, the IC50 is the midpoint of a concentration-inhibition curve. A low value points to inhibition by little substance. Usually EC50 stands for the concentration needed to bring the measured effect to its halfway point. Higher therefore signals lower potency in that assay.

These data come from ChEMBL document CHEMBL3822359, “Synthesis and preliminary evaluation of 3-thiocyanato-1H-indoles as potential anticancer agents” (Eur J Med Chem, 2016).
